Screens as filed in PubChem BioAssay.
FID counter: compounds displacing fluorescent DNA intercalator, primary screen, artefact control for HCV NS3 helicase inhibitor project, biochemical, FID fluorescence; AID 1845, 2009; DNA fluorescent intercalator displacement; inhibition, % at 7.9 µM; 290,000 compounds, 0.17% hits; in the data active = inhibition above about 37%;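 note: higher means more ethidium bromide displaced from hairpin DNA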
Wee1 degr inh: Wee1 degradation inhibitors, primary screen, cell-based, HeLa, Wee1K328M-luciferase, luminescence; reporter increase, % at 5 µM; Wee1-like protein kinase (Homo sapiens), P30291; 220,000 compounds, 1.2% hits; HeLa Luc-Wee1K328M stability; 100% = proteasome inhibitor MG132 effect;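 active = activation above the mean of all tested compounds plus 3 SD, set per screening run, cut at about 8.8% in these data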;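 note: cells exposed to compound for 20 h before luminescence read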
Rad51 HR inh: human RAD51 strand exchange inhibitors, primary screen, biochemical, fluorescence; hRad51 DNA strand exchange, fluorescence dequenching; inhibition, % at 10 µM; DNA repair protein RAD51 homolog 1 (Homo sapiens), Q06609; 200,000 compounds, 0.085% hits; AID 1385, 2008;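 active = inhibition above 40% at the single screening dose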
Target sequence (Q06609 whole entry, looked up): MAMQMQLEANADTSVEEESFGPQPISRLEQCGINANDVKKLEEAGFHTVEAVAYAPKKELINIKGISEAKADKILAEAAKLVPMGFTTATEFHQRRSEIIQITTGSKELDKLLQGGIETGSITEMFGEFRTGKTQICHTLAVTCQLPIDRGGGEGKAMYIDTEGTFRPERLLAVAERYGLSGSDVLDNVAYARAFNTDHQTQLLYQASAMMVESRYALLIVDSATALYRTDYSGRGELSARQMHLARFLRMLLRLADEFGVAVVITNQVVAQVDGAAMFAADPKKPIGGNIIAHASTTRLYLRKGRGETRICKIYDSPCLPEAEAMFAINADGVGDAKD
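Read-out basis: percent inhibition relative to plate controls and blanks / Assay system: human Rad51 nucleoprotein filaments preassembled on unlabelled ssDNA / Timing: filaments 15 min 37 °C, then compound 30 min / Control set: per-plate controls and blanks / Technique: fluorescence dequenching at 485/520 nm / Compound: 10 µM final, single point / Also added: Fluorescein- and BHQ1-tagged 47-mer duplex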
RBBP9 inh: human RBBP9 inhibitors, primary screen, biochemical, fluorescence polarization, FP-Rh probe, HTS; recombinant RBBP9; inhibition, % at 7.94 µM; 220,000 compounds, 0.2% hits; AID 1515, 2009;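 active = inhibition above the campaign mean of all tested compounds plus 3 SD, cut at about 14% in these data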
Target sequence (O75884 whole entry, looked up): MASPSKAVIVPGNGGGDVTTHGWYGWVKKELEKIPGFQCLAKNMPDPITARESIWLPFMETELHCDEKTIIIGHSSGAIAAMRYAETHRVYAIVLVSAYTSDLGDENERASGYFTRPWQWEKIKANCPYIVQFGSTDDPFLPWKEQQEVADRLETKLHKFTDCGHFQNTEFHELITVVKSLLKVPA
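Assay system: recombinant human RBBP9; Reagent: Serine-hydrolase probe FP-Rh, 375 nM pre-mixing; Doses: 7.94 µM single dose, 0.794% DMSO; Incubation: 30 min then 45 min, 25 °C; Detection: fluorescence polarization (mP), excitation 525 nm, emission 598 nm; Evaluation: percent inhibition from mP, scaled between DMSO and no-protein wells.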
Wee1 stab conf: Wee1 degradation inhibitors, confirmation, cell-based, HeLa, Wee1K328M-luciferase, luminescence, triplicate | HeLa Luc-Wee1K328M degradation; vehicle 0%, proteasome-blocked wells 100% | shares compounds with Wee1 degr inh | 1,100 compounds, 4% hits | activation, % at 5 µM; in the data active = activation above about 8.9%
Numbers stand for hits; 0 = inactive; - = no result shown. Compounds with a hit are over-represented: about 1.2% of the library has one in this group of screens.

SMILES | FID counter | Wee1 degr inh | Rad51 HR inh | RBBP9 inh | Wee1 stab conf
NS(=O)(=O)c1ccc(CNC(=O)c2cc(-c3cccs3)nc3ccccc23)cc1 | 0 | 0 | 0 | 0 | -
O=C(CCCN1C(=O)c2cccnc2C1=O)Nc1ccc(Br)cc1 | 0 | 0 | 0 | 0 | -
Cc1cccc(C)c1NC(=O)NCCCN1CCN(c2ccccc2)CC1 | 0 | 11.5 | 0 | 0 | 0
Cc1cccc(C(=O)NNC2=CC(=O)CC(C)(C)C2)c1O | 0 | 0 | - | 0 | -
Cc1ccc2c(COC(=O)c3n[nH]c4ccccc34)cc(=O)oc2c1 | 0 | 14 | 0 | 0 | 0
CCCCNCCCOc1cccc(Cl)c1Cl | 0 | 11 | 0 | 0 | 0
CC(C)Cc1cc(CN2CCCC(CO)(Cc3cccc(Cl)c3)C2)[nH]n1 (configuration not stated) | 0 | 0 | 0 | 0 | -
CC(=O)Nc1ccc(NC(=O)/C=C/c2cccc(C(F)(F)F)c2)cc1 | 0 | 0 | 0 | 0 | -
O=C(COc1ccccc1[N+](=O)[O-])NNC(=O)Nc1cccc2ccccc12 | 0 | 16.0 | 0 | 0 | 0
Nc1nc2ccc(C(=O)Nc3ccccc3)cc2s1 | 0 | 15.4 | 0 | 0 | 0
COc1ccc(-c2nc(-c3ccc(O)cc3O)cs2)cc1OC | 0 | 13 | 0 | 0 | 0
CCOC(=O)c1ccc2ncc(-c3ccccc3)nc2c1 | 0 | 18.2 | 0 | 0 | 0
CCN1CCCC1CNCc1ccc(OCc2ccc(Cl)nc2)c(OC)c1 (configuration not stated) | 0 | 15 | 0 | 0 | 0
COc1ccc(Nc2oc(-c3ccc(OC)cc3)nc2C#N)cc1 | 0 | 11 | 0 | 0 | 9.6
CCCCn1c(N2CCC(Cc3ccccc3)CC2)nc2c1c(=O)[nH]c(=O)n2C | 0 | 13 | 0 | 0 | 0
CS(=O)(=O)N(CC(=O)NC1CCCC1)C1CCCCC1 | 0 | 0 | - | 0 | -
OC[C@@H]1CCCN1Cc1nc(-c2cccs2)no1 | 0 | 10.9 | - | 0 | 0
O=[N+]([O-])c1ccc(/C=C/c2ccncc2)cc1 | 0 | 18 | - | 0 | 0
CCN(CC(=O)Nc1ccccc1Br)Cc1nc2ccccc2c(=O)[nH]1 | 0 | 0 | 0 | 0 | -
Cc1cc(-c2nn(-c3ccccc3F)cc2CN(C)CC(O)CO)c(C)s1 (configuration not stated) | 0 | 13 | - | 0 | 0
CC1=C(C)CS(=O)N(S(=O)(=O)c2ccccc2)C1 (configuration not stated) | 0 | 11 | 0 | 0 | 0
CC(Nc1cccnc1)=C(C#N)C#N | 0 | 0 | 0 | 0 | -
Cc1c(N=C2SCC(=O)N2/N=C\c2ccc(Br)cc2)c(=O)n(-c2ccccc2)n1C | 0 | 0 | 0 | 0 | -
COCC(=O)Nc1c(C(=O)Nc2ccc3c(c2)OCCO3)oc2ccccc12 | 0 | 11.8 | - | 0 | 0
COc1cccc(C(=O)NC(=S)NCc2ccco2)c1 | 0 | 13.9 | 0 | 0 | 0
SMILES | FID counter | Wee1 degr inh | Rad51 HR inh | RBBP9 inh | Wee1 stab conf
Nc1ncnc2c1ncn2C1OC(CO)C(O)C1N (configuration not stated) | 0 | 0 | 0 | 0 | -
Cc1cc(C)n(NC(=S)NC2CCCC2)c(=O)c1C#N | 0 | 0 | 0 | 0 | -
CN(CC(O)COc1ccccc1F)C1CCCCC1 (configuration not stated) | 0 | 11.4 | 0 | 0 | 0
COc1cc(/C=N/NC(=O)c2cc(-c3cccs3)nc3ccccc23)ccc1O | 0 | 12 | 0 | 0 | 0
CCOc1ccc(N=C(/C(C(=O)C(=O)N2CCOCC2)=C(/O)c2ccccc2)c2ccccc2)cc1 | 0 | 0 | 0 | 0 | -
O=C(NCCCN1CCOCC1)c1ccccc1N1C(=O)[C@@H]2Cc3c([nH]c4ccccc34)C(c3ccc(F)cc3)N2C1=O (some centres not stated) | 0 | - | - | - | -
COc1cc(N/N=C(\C)c2ccc(N)cc2)nc(-c2ccccc2)n1 | 0 | 12 | 0 | 0 | 0
COc1ccc(/C=C/C(=O)NC(=S)NNC(=O)c2cccnc2)cc1 | 0 | 16.8 | 0 | 0 | 0
O=C1Cc2cc(S(=O)(=O)N3CCN(c4cccc(Cl)c4)CC3)ccc2N1 | 0 | - | - | - | -
COc1cc2c3c(c1OC)C1(C=CC(=O)C=C1)CC3N(C(C)=O)CC2 (configuration not stated) | 0 | 0 | - | 0 | -
Cc1ccccc1NC(=O)CN(C)S(=O)(=O)c1cccs1 | 0 | - | - | - | -
Cc1ccccc1OCc1nc2ccccc2c(=O)n1/N=C/c1cn[nH]c1-c1ccccc1 | 0 | 11 | 0 | 0 | 0
Cc1c(-c2ccnc3cc(C(=O)O)nn23)cnn1C | 0 | 0 | 0 | 0 | -
COc1ccc(C(C)C)cc1S(=O)(=O)n1ccnc1C | 0 | 13 | 0 | 0 | 0
O=C(NC1CCCC1)C(c1ccccc1)N(Cc1ccccc1)C(=O)c1csnn1 (configuration not stated) | 0 | - | - | - | -
CCN(CC)CCn1c(=N)n(CCOc2ccccc2)c2ccccc21 | 0 | 0 | 0 | 0 | -
CC(=O)NC(Cc1c[nH]c2ccccc12)C(=O)OCC(=O)N1CCCCCC1 (configuration not stated) | 0 | 0 | 0 | 0 | -
C#CCOCCOCCOCCNc1nc(N2CCN(C(=O)C([C@@H](C)CC)n3cc(C(N)COC(=O)C(F)(F)F)nn3)CC2)nc(N2CCN(C(=O)[C@H](CCCCN)n3cc(C(N)[C@H](C)CC)nn3)CC2)n1 (some centres not stated) | - | - | 0 | - | -
C#CCOCCOCCOCCNc1nc(N2CCN(C(=O)[C@H]([C@@H](C)CC)n3cc([C@@H](N)CC(C)C)nn3)CC2)nc(N2CCN(C(=O)[C@H](CCCCN)n3cc([C@@H](N)C(C)CC)nn3)CC2)n1 (some centres not stated) | 45.5 | 14.6 | 0 | 0 | 0
CCn1cc(C(=O)OCC(=O)N2C(C)CCCC2C)c(=O)c2ccc(C)nc21 (configuration not stated) | 0 | 11.3 | 0 | 0 | 0
CSc1ccc(NS(=O)(=O)c2ccc(-n3cnnn3)cc2)cc1 | 0 | - | - | - | -
CN(C)c1ccc(NC(=O)C[n+]2ccccc2)cc1 | 0 | - | - | - | -
COc1ccc(Nc2oc(-c3ccc(Cl)cc3)nc2C#N)cc1 | 0 | 0 | 0 | 0 | -
O=[N+]([O-])c1ccc(N2CCN(S(=O)(=O)c3ccccc3)CC2)cc1NCC1CCCO1 (configuration not stated) | 0 | 0 | 0 | 0 | -
CCOc1cc(/C=N/NC(N)=O)cc(Br)c1OCC(=O)Nc1ccccc1C | 0 | 0 | 0 | 0 | -
SMILES | FID counter | Wee1 degr inh | Rad51 HR inh | RBBP9 inh | Wee1 stab conf
O=C(Cc1cccs1)NCCSc1c(-c2ccc(Cl)cc2)[nH]c2ccccc12 | 0 | 13 | - | 0 | 0
Cn1c(SC/C=C/c2ccccc2)nnc1-c1ccco1 | 0 | 12 | 0 | 0 | 0
CCOc1ccccc1NC(=S)NCc1ccco1 | 0 | 12.5 | 0 | 0 | 0
N/C(=N\OC(=O)c1ccco1)c1ccc(Br)cc1 | 0 | 15.3 | 0 | 0 | 0
CC(C)Cn1c(=O)[nH]c(=O)c2c(C(F)(F)F)cc(-c3ccccc3)nc21 | 0 | 0 | 0 | 0 | -
C/C(=N\NC(=O)c1csc(C)c1C)c1ccc(Cl)s1 | 0 | 12 | 0 | 0 | 0
COC(=O)CCN(C(=O)c1cccc([N+](=O)[O-])c1)c1ccccn1 | 0 | 0 | 0 | 0 | -
O=C(O)C1(c2ccccc2)CCC(Nc2ccccc2)C1 (configuration not stated) | 0 | - | - | - | -
O=C(Nc1ccccn1)c1csc2c1CCCC2 | 0 | 18 | 0 | 0 | 0
CCn1cc(C(=O)OCC(=O)N(C)C2CCS(=O)(=O)C2)c(=O)c2ccc(C)nc21 (configuration not stated) | 0 | 0 | 0 | 0 | -
O=C(OCC(=O)N1CCc2ccccc2C1)c1cc(=O)[nH]c2ccccc12 | 0 | 16.0 | 0 | 0 | 0
